Measured values: the EternaBench riboswitch data

System: MS2 coat protein
Assay: apparent Kd, MS2 coat protein; higher = weaker binding; RNA-MaP array; FMN 200 µM where present
Procedure, shortened: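 The apparent Kd is the median of filtered binding-curve fits, one per cluster, to green signal normalised to red-channel RNA signal and control-cluster median Fmax. The clusters were on Illumina sequencing chips, and stalled E. coli RNA polymerase had transcribed the designs on them. Titration used SNAP-549-labelled MS2 coat protein from 0.7 or 1.5 nM, doubling to 3 µM, without and then with constant ligand, in 100 mM Tris-HCl pH 7.5, 80 mM KCl, 4 mM MgCl2, BSA, DTT, yeast tRNA and Tween-20.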

[1] = designed as: ON switch for flavin mononucleotide, no ligand
[2] = ligand present: flavin mononucleotide, designed as: ON switch for flavin mononucleotide
[3] = designed as: OFF switch for flavin mononucleotide, no ligand
[4] = ligand present: flavin mononucleotide, designed as: OFF switch for flavin mononucleotide

Sequence: UAGUGCAUUAGAGGAUAUUCUUACGACACGAGUAAGACAUGAGGAUCACCCAUGUUGUGGCAUGGGAAGAAGGCUGAUGUGCUA
- apparent Kd [1]: 60 nM
- apparent Kd [2]: 14.5 nM

Sequence: AUUUAUGUUGAGGAUAUGCUAAAAUGUAUAGUUGCAGAAGGCGACACAUGAGGAUCACCCAUGUUCAUGGAAUU
- apparent Kd [3]: 37 nM
- apparent Kd [4]: 43.7 nM

Sequence: ACAAAUCGAGGAUAUACAUGAGGAUCACCCAUGUGGAGCCCACUGCGCGGUUCUCAGCGUAGAAGGCGAAAACA
- apparent Kd [3]: 30.4 nM
- apparent Kd [4]: 99.9 nM

Sequence: AAGUUAGGGAGAGGAUAUUGACAUGAGGAUCACCCAUGUAUUUGGGAGUGUUUACUGAAUUCUUACGAGAAGGCUUACGAAAUU
- apparent Kd [3]: 344 nM
- apparent Kd [4]: 259 nM

Sequence: GUCAGCUCGUGAGGAUAUACAACACUGCUUCGGCAGUGUAGUAAGAUCACAUGAGGAUCACCCAUGUAGAAGGCACGAGCUGAU
- apparent Kd [3]: 6.05 nM
- apparent Kd [4]: 26.3 nM

Sequence: AUAUAGUCAGGAUAUCGAAGUGUGUGUUGGUUUGUAAUUUACGAGAAGGGACAUGAGGAUCACCCAUGUAGGAA
- apparent Kd [3]: 40.1 nM
- apparent Kd [4]: 34.9 nM

Sequence: GAUGGCGUCCAAGGAUAUCCUGACCGUUAACAUGAGGAUCACCCAUGUUGCCUAAAGGCGGCAUAGGAGAAGGUGGUACUCUGA
- apparent Kd [1]: 111 nM
- apparent Kd [2]: 155 nM

Sequence: UAUCCACAUGAGGAUCACCCAUGUCAGGAUAUUAGAUCUAUAUAUACAUAUAAUUAUUUAAGAAGGGACACUAA
- apparent Kd [3]: 11.5 nM
- apparent Kd [4]: 11.8 nM

Sequence: AAUUUACAGCUAGGAUAUACAUGAGGAUCACCCAUGUAAUGAUAGGAUCUUAUGAUCGUAUCAGUGUAGAAGGAGCAAAUAAGA
- apparent Kd [3]: 9.39 nM
- apparent Kd [4]: 8.81 nM

Sequence: ACGUCCCUCCAGAAGGGCAACUCGACAUGAGGAUCACCCAUGUUUACUUGCAGGAUAUGGUGGUAGAUCUAGUUAGCUCGAAGG
- apparent Kd [1]: 176 nM
- apparent Kd [2]: 47.4 nM

Sequence: AAGAAGUCAGGAUAUCCUGCUCGUCACUUGCGUGAUGAGUAGGAGAAGGGACAUGAGGAUCACCCAUGUAAAGU
- apparent Kd [3]: 51.1 nM
- apparent Kd [4]: 56.2 nM

Sequence: AUAUAAUAUCAGGAUAUGACUAGCUUCGGCUAGUCAGAAGGGAUGACAUGAGGAUCACCCAUGUGAUCAUAUAU
- apparent Kd [3]: 35.7 nM
- apparent Kd [4]: 153 nM

Sequence: CCGAGUAGCGCAGGAUAUGACUUGGUUGUUUGGUCAGAAGGGUGAUUCUCGGUAAGAAACAGGACAUGAGGAUCACCCAUGUCA
- apparent Kd [1]: 102 nM
- apparent Kd [2]: 24.9 nM

Sequence: GCCAGCUCGUGAGGAUAUACAACACUGCUUCGGCAGUGUAUUAAGAUCACAUGAGGAUCACCCAUGUAGAAGGCACGAGCUGAU
- apparent Kd [3]: 13.8 nM
- apparent Kd [4]: 261 nM

Sequence: GAAUAUUCGUUGAACAUGAGGAUCACCCAUGUAACUUGACAUGAGGAUAUGGAUUCUAAUUGGAUCCAGAAGGCAUGAAUAUUC
- apparent Kd [1]: 75.3 nM
- apparent Kd [2]: 26.9 nM

Sequence: UGCGUCUAGACAGGAUAUCAAGGACGCCUACAUGAGGAUCACCCAUGUCGGCGGAGCAGCUCCGUUGAGAAGGGUCAUCGCAAC
- apparent Kd [1]: 66.5 nM
- apparent Kd [2]: 24.2 nM

Sequence: AAGCGAGGGACAGGAUAUGCGGCGAAACUCGCCGCAGAAGGGUCGACAUGAGGAUCACCCAUGUCCUUACGCUCCAAGUAGUGG
- apparent Kd [1]: 101 nM
- apparent Kd [2]: 250 nM

Sequence: GAGCGAAAGCUCAAUGUCGAUAGCAGAAGGACAUGAAUAACAUGAAUAACAUGAGGAUCACCCAUGUAGGAUAUGCUAUCGACU
- apparent Kd [3]: 11.1 nM
- apparent Kd [4]: 108 nM

Sequence: GAUUGACAUGAGGAUCACCCAUGUGAGGAUAUCGGCCGGACCUUGUUAGCUUCCACCGCGAGAAGGCACAUCGG
- apparent Kd [3]: 19.7 nM
- apparent Kd [4]: 21.3 nM

Sequence: ACUUUACGAGGAUAUACUGUCGGGCCUCGGGCGUCCCUGCGACAUGAGGAUCACCCAUGUAGAAGGCGUUUACU
- apparent Kd [3]: 20.6 nM
- apparent Kd [4]: 35.2 nM

Sequence: AAAACAUGAGGAUCACCCAUGUUUAGAUCGGUCAAUAGAAGUGAGGAUAUACGAAGUUAAGGCUGGUAGAAGGCACUGGGUACA
- apparent Kd [1]: 32.4 nM
- apparent Kd [2]: 32.2 nM

Sequence: UCUGGAGCAGGAUAUGCAUUCGUGCUUCGGCACGUAAGGUCACAUGAGGAUCACCCAUGUAGAAGGGCUCCAGA
- apparent Kd [3]: 19.2 nM
- apparent Kd [4]: 34 nM

Sequence: UUGUUGUGAGUAAGGAUAUGAUGCAGGAAACUGCGUCAGAAGGUACAUGAGGAUCACCCAUGUUAAUUUUGUUU
- apparent Kd [3]: 16.8 nM
- apparent Kd [4]: 23.5 nM

Sequence: CUUUAGUGAGGAUAUCAGUAGUAGAACAAUAGUACUACUACUGAGAAGGCACAUGAGGAUCACCCAUGUUCCUC
- apparent Kd [3]: 31 nM
- apparent Kd [4]: 157 nM

Sequence: AUAGUACAUGAGGAUCACCCAUGUCAGGAUAUCGGAUGUGACAUGAAAAAAAUGUUAAUGAGAAGGGACUAUAA
- apparent Kd [3]: 43.6 nM
- apparent Kd [4]: 49 nM

Sequence: GCUGCAUAGGCAGGAUAUGCAAAAGCAGAUGCAAAGCAUCUGCAAAAUACAUGAGGAUCACCCAUGUAGAAGGGCCUGUGCAGU
- apparent Kd [3]: 23.1 nM
- apparent Kd [4]: 20.6 nM

Sequence: UACAGACAUGAGGAUCACCCAUGUGAGGAUAUUUCUGCUGGGAUCAGCCCAAUAUGCGAGAGAAGGCACUAGGG
- apparent Kd [3]: 133 nM
- apparent Kd [4]: 184 nM

Sequence: GAGUGACACCAGAAGGGCCAGGAAAGAACACUGGUAGGAUAUGGAGCGCCCUCGUAACGACCGACAUGAGGAUCACCCAUGUCC
- apparent Kd [1]: 117 nM
- apparent Kd [2]: 28.1 nM

Sequence: GGAUGACAAAGUCAUCCAAUUCGAACAUGAGGAUCACCCAUGUAGGAUAUGCUUCUCAAAGAGAAGCAGAAGGACAUGUGCCUU
- apparent Kd [3]: 29.5 nM
- apparent Kd [4]: 215 nM

Sequence: CGCACUAUACAUGAGGAUCACCCAUGUUAAUAUGAGAUAGUCAGAAGGCAUUGUUUGAGAAAUUAUGAGGAUAUGAAUAGUGCG
- apparent Kd [1]: 100 nM
- apparent Kd [2]: 23.7 nM

Sequence: AUAUAUACAAAGUUACAUGAGGAUCACCCAUGUUUAUUGGGAAGAAGGGUAACAUUAUUAGAUGUAUAGGAUAUUUCACAAUUG
- apparent Kd [1]: 599 nM
- apparent Kd [2]: 327 nM

Sequence: AUAAUUUUAUAUAUCAUUUUAAUCAGAAGGCAUAACAUGAGGAUCACCCAUGUAUAUUAUUGUUAUGAGGAUAUGAUUUGGUUA
- apparent Kd [3]: 19.1 nM
- apparent Kd [4]: 78.3 nM

Sequence: CAGUUCUGAGGAUAUCCACCCUCCUACAUGAGGAUCACCCAUGUUUCCCUCUGGGCUUUCGGAGAAGGCAGUUAUC
- apparent Kd [3]: 52.5 nM
- apparent Kd [4]: 43.6 nM

Sequence: GACGCGCUCACAGGAUAUAGAUCCUCAGUGGCUCUAGAAGGGUGAACGUGCCCGAACGGGACAUGAGGAUCACCCAUGUAAUAA
- apparent Kd [1]: 34.9 nM
- apparent Kd [2]: 13.2 nM

Sequence: GGAUAGGACAGAGGAUAUACAGAUAGGAUCUACUAUCAAACAGUCCUGACAUGAGGAUCACCCAUGUAGAAGGCUGUCCUAUCG
- apparent Kd [3]: 21.9 nM
- apparent Kd [4]: 107 nM

Sequence: GAUCUCGUCUAGAAGGUGUAAUAUAUAGUAGUACAAGGAUAUAGACAUGAGGAUCACCCAUGUCGUGCCUGGGCUCAUCUUAAA
- apparent Kd [3]: 5.92 nM
- apparent Kd [4]: 7.64 nM

Sequence: AGUGCGUAUGUGAGGAUAUGCUGGUCCUUGGAUCAGCAGAAGGCACAUGAGGAUCACCCAUGUGGUGUCGUACA
- apparent Kd [3]: 342 nM
- apparent Kd [4]: 24.9 nM

Sequence: UGUCUAUUUGAAGGAUAUCUAAGCAUAAACCAGAGAGAAGGUCAAUUAUACAUGAGGAUCACCCAUGUUGAGAUUAAUGGGUUU
- apparent Kd [3]: 20.5 nM
- apparent Kd [4]: 26.4 nM

Sequence: GAAUAAUUGAUCCAAUAUAACAACAUGAGGAUCACCCAUGUGCAGGAUAUCGUAUUUAUUAUAUACGAGAAGGGCAAGAACUGU
- apparent Kd [3]: 343 nM
- apparent Kd [4]: 475 nM

Sequence: GGACAUGUCGUCUACAUGAGGAUCACCCAUGUCGAUAGACAUGAGGAUAUCGAUACAAAUUGUAUCGAGAAGGCAUGCAGGUCC
- apparent Kd [1]: 18.7 nM
- apparent Kd [2]: 17.7 nM

Sequence: GGAUAGGACAGAGGAUAUACGUGCUAGAGAUACUAGCAAAAUUUCCUCACAUGAGGAUCACCCAUGUAGAAGGCUGUCCUAUUG
- apparent Kd [3]: 15.6 nM
- apparent Kd [4]: 460 nM

Sequence: UCGGCGCGAGGAUAUACGUUUGCUUUUUUUUGUCUUUGUGUACAUGAGGAUCACCCAUGUAGAAGGCGCGCCGC
- apparent Kd [3]: 21.3 nM
- apparent Kd [4]: 36.7 nM

Sequence: UGUCGGAGCAGAGGAUAUUACAUGAGGAUCACCCAUGUAUGAACCAAUAGCUGGAAACAGCAAUGAAAGAAGGCUGCUCCGACA
- apparent Kd [3]: 5.38 nM
- apparent Kd [4]: 5.13 nM

Sequence: UGAUUCGAGGCUAAGCCUCCAUCACAGGAUAUGCACGAGACAUGAGGAUCACCCAUGUGGCGAAGGCAGAAGGGUGAUACGUCU
- apparent Kd [1]: 197 nM
- apparent Kd [2]: 24.6 nM

Sequence: UGAUACCAAGGAUAUACAUGAGGAUCACCCAUGUCGGACCGAUGUGUCUCCUCCUGCUGUAGAAGGUGGAAAAU
- apparent Kd [3]: 39.9 nM
- apparent Kd [4]: 55.6 nM

Sequence: AAAAAGCGAGGAUAUACAUGAGGAUCACCCAUGUGAAAAAAAAAAAAAAAAAAAAAAAGUAGAAGGCGCAAAAA
- apparent Kd [3]: 85.8 nM
- apparent Kd [4]: 65.3 nM

Sequence: AACAGUACAGGAUAUACAUGAGGAUCACCCAUGUGAGAAUUAAGUGGCGUACCACAAUGUAGAAGGGUACUGGA
- apparent Kd [3]: 77.4 nM
- apparent Kd [4]: 65.5 nM

Sequence: UGGUACUAGGGAGGAUAUGGGUAGAUACAUGAGGAUCACCCAUGUUUAAGAAUGCCGAGAGGCAACUAGAAGGCCCUAGUACCU
- apparent Kd [1]: 549 nM
- apparent Kd [2]: 319 nM

Sequence: GACAGUGCUAAUAAAUAAGAUCUACAUGAGGAUCACCCAUGUAAGGAUAUCGUCAGGAAUACUGACGAGAAGGUACAUGCACUG
- apparent Kd [3]: 15.4 nM
- apparent Kd [4]: 26.2 nM

Sequence: UUAAGUUCAGGAUAUGAUGUUUUAAACAUGAGGAUCACCCAUGUAGAUCCUGAAUUAACAUCAGAAGGGAAUAUUU
- apparent Kd [3]: 37.5 nM
- apparent Kd [4]: 217 nM

Sequence: AUCAGCUCGUCAGGAUAUCCGUCACUGCGUCAGCAGUGUGGUAAGAUCACAUGAGGAUCACCCAUGUAGAAGGGACGAGCUGAU
- apparent Kd [3]: 6.08 nM
- apparent Kd [4]: 6.5 nM

Sequence: UUAUUACAUGAGGAUCACCCAUGUGAGGAUAUCGAUGUAACUAGCAGCGUGCGGGACUCGAGAAGGCACUUGGA
- apparent Kd [3]: 61.1 nM
- apparent Kd [4]: 144 nM

Sequence: AUAUGAGCUAUGGAGGAUAUCCAUAACAAGACAUGAGGAUCACCCAUGUAAUCAAAACAAUAAUGGGAGAAGGCCAUAGCUCAAU
- apparent Kd [1]: 67.8 nM
- apparent Kd [2]: 76.5 nM

Sequence: UUGGACGUCGUAGGAUAUGUAGGAUAUUCCUACAUGAGGAUCACCCAUGUUAACAUGGAAGAAGGACAGAAGGACGAUGUCCAU
- apparent Kd [1]: 326 nM
- apparent Kd [2]: 4.76 nM

Sequence: ACAUGAGGAUCACCCAUGUUUUUCGGGUACUCUUUUUACAGCAAGGAUAUGCAUGUUUUUUUUACGCAGAAGGUGCUUUACGUC
- apparent Kd [3]: 102 nM
- apparent Kd [4]: 165 nM
